Source: PubChem (The Scripps Research Institute Molecular Screening Center)
A selection: hits, their analogues and other compounds. The true share with any hit is near 3.1%.
OX1R antag-1: antagonists of human orexin 1 receptor | O43613 | CHO/OX1R cells, Fluo-8 calcium fluorescence, orexin A | inhibition, % at 5 µM | actives 0.43% (n = 330,000) | AID 434989;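 active = inhibition above its plate's threshold, mean inhibition of all tested compounds on the plate plus 3 SD, cut at about 37% in these data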;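 note: 0% = orexin A challenge wells and 100% = SB-334867-A antagonist wells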
Target sequence (O43613 whole entry, looked up): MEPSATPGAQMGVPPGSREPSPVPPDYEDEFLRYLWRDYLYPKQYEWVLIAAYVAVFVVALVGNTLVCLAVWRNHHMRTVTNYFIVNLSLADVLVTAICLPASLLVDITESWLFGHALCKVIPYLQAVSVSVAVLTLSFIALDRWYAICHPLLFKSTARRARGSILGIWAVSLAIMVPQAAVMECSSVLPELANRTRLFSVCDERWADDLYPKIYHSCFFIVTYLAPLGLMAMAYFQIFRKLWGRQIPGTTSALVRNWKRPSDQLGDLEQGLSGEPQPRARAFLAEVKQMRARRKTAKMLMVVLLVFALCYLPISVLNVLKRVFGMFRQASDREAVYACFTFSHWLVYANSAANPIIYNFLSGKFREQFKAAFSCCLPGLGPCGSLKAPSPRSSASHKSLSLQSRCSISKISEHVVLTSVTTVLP
CHO parental Ca: counter-screen: ATP calcium response change in parental CHO cells; parental CHO-K1, ATP-induced calcium, Fluo-8 fluorescence; AID 463079; actives 0.63% (n = 330,000); inhibition, % at 5.6 µM;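 active = inhibition above that plate's mean sample inhibition plus 3 SD, cut at about 26% in these data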;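 note: 0% = ATP-challenged DMSO wells and 100% = DMSO wells without ATP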
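Material: parental CHO cells / Compound: single nominal dose of 5.6 µM per compound / Signal: Fluo-8 fluorescence / Replicates: singlicate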
OX1R antag-2: OX1R (human) antagonism; inhibition, % at 6.6 µM; O43613; AID 485270; actives 1.8% (n = 330,000); OX1R-expressing cells, FRET antagonist read-out; in the data active = inhibition mostly above about 38%, no sharp cut-off; inactive = mostly below about 40%;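 note: 0% = agonist challenge alone and 100% = reference antagonist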
GPR7 antagonist: blocks human GPR7 receptor signaling | P48145 | AID 1861 | inhibition, % at 4.4 µM | actives 1.1% (n = 290,000) | GPR7-expressing cells, fluorescence antagonist assay; in the data active = inhibition above about 16%, passing the limit was not always enough;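 note: cells stimulated with the agonist NPW; 0% = agonist with vehicle and 100% = vehicle without agonist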
GalR3 antagonist: antagonists of human GalR3; O60755; HEK293 GalR3-CNG cAMP membrane potential fluorescence; galR3 body fused to GalR1 C-terminus; inhibition, % at 3 µM; actives 0.44% (n = 360,000); AID 651719;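 active = inhibition above the screen-wide average plus 3 SD, cut at about 13% in these data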;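 note: forskolin and galanin both at EC90 stimulate the cells; cAMP rise reported by CNG channel membrane potential dye signal; 0% = forskolin plus galanin with DMSO and 100% = forskolin alone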
* = called active by the depositor.

What do the screens show for `CCc1c(C)sc(NC(=O)c2ccoc2C)c1C(N)=O`?
OX1R antag-1: -21; CHO parental Ca: -19; OX1R antag-2: 3; GPR7 antagonist: -16; GalR3 antagonist: 1

What do the screens show for `CC1CN(C)C(C)C/C1=N\Oc1ccc([N+](=O)[O-])cc1` (stereo not drawn)?
OX1R antag-1: -32; CHO parental Ca: -1; OX1R antag-2: 11; GPR7 antagonist: 2; GalR3 antagonist: -5

What do the screens show for `S=c1nc2ccccc2c2nc(-c3ccccc3)[nH]n12`?
OX1R antag-1: -4; CHO parental Ca: -6; OX1R antag-2: 65*; GPR7 antagonist: -2; GalR3 antagonist: -3

What do the screens show for `COc1cccc(-c2nnc(NC(=O)c3ccco3)s2)c1`?
OX1R antag-1: -2; CHO parental Ca: -17; OX1R antag-2: 53*; GPR7 antagonist: 14; GalR3 antagonist: -8

Results for CCOC(=O)c1cccc(NC(=O)CCNS(=O)(=O)c2cc(Br)cnc2N)c1 ?
OX1R antag-1: 22; CHO parental Ca: -8; OX1R antag-2: 63*; GPR7 antagonist: 0; GalR3 antagonist: -7

What do the screens show for `Cc1nn(CC(=O)NC2CCC(C)CC2)c(=O)c(C#N)c1C` (stereo not drawn)?
OX1R antag-1: -5; CHO parental Ca: -3; OX1R antag-2: 44*; GalR3 antagonist: 1

Results for COc1ccc(-n2c(=O)cc(N3CCN(Cc4ccccc4)CC3)[nH]c2=O)cc1 ?
OX1R antag-1: -13; CHO parental Ca: -9; OX1R antag-2: 13; GPR7 antagonist: 18*; GalR3 antagonist: -2

What do the screens show for `CCCCn1c(SCc2nc(N)nc(Nc3ccccc3C)n2)nc2ccccc2c1=O`?
OX1R antag-1: 8; CHO parental Ca: -19; OX1R antag-2: 71*; GPR7 antagonist: 7; GalR3 antagonist: -1

Results for CC(C)OCCCNC(=O)CCC(=O)NNc1nc2ccccc2c2nc(-c3ccccc3)nn12 ?
OX1R antag-1: 19; CHO parental Ca: -13; OX1R antag-2: 66*; GPR7 antagonist: 13; GalR3 antagonist: 2

What do the screens show for `COC(=O)C1=CN(c2ccc(N3CCOCC3)cc2)C(N)=C(C#N)C1c1cccc(OC)c1OC` (stereo not drawn)?
GalR3 antagonist: 1

How did CCOC(=O)c1c(-c2ccccc2)csc1NC(=O)CSc1nc(N)cc(N)n1 do in these assays?
OX1R antag-1: 1; CHO parental Ca: -18; OX1R antag-2: 30; GPR7 antagonist: 7; GalR3 antagonist: -2

What do the screens show for `CCOC(=O)CN1C(=O)C(CC)Oc2ccc(Cl)cc21` (stereo not drawn)?
OX1R antag-1: -27; CHO parental Ca: -21; OX1R antag-2: 5; GPR7 antagonist: 8; GalR3 antagonist: -6

Results for Cc1cc(C)c(OCC(=O)Nc2ccc3c(c2)OCO3)cc1C ?
OX1R antag-1: -4; CHO parental Ca: 44*; OX1R antag-2: 8; GPR7 antagonist: 8; GalR3 antagonist: -5

How did Cc1ccc2nc(NC(=O)CN3C(=O)NC4(CCCC4)C3=O)sc2c1 do in these assays?
OX1R antag-1: -23; CHO parental Ca: -24; OX1R antag-2: 7; GalR3 antagonist: 3

How did Cc1cccc(NC(=O)CNC(=O)[C@H]2O[C@@H](n3cnc4c(N)ncnc43)[C@H](O)[C@@H]2O)c1C do in these assays?
GalR3 antagonist: -5

How did CC(C(=O)Nc1ccc2c(c1)OCO2)c1ccc([N+](=O)[O-])cc1 (stereo not drawn) do in these assays?
OX1R antag-1: -14; CHO parental Ca: 6; OX1R antag-2: 9; GPR7 antagonist: 5; GalR3 antagonist: -4

What do the screens show for `COc1ccc(NC(=O)c2c(OC)cccc2OC)c(OC)c1`?
OX1R antag-1: -34; CHO parental Ca: -22; OX1R antag-2: 46*; GPR7 antagonist: -11; GalR3 antagonist: -1

How did O=[N+]([O-])c1ccc(N/N=C/c2c[nH]c3ccccc23)c(S(=O)(=O)Nc2ccc(Cl)cc2)c1 do in these assays?
OX1R antag-1: 2; CHO parental Ca: 5; OX1R antag-2: 5; GPR7 antagonist: 1; GalR3 antagonist: -3

What do the screens show for `CCCN1CCN(C(=O)Cn2nc(C)n3c(cc4c(OC)cccc43)c2=O)CC1`?
GalR3 antagonist: -1

How did COc1ccc(/C=C2\SC(=N)N(c3nccs3)C2=O)cc1OC do in these assays?
OX1R antag-1: 28; CHO parental Ca: 26*; OX1R antag-2: 73*; GPR7 antagonist: -8; GalR3 antagonist: 5

How did COc1ccc(-n2c(C)cc(C(=O)CN3C(=O)NC4(CCCc5sccc54)C3=O)c2C)cc1 (stereo not drawn) do in these assays?
OX1R antag-1: -19; CHO parental Ca: -16; OX1R antag-2: 41; GPR7 antagonist: 4; GalR3 antagonist: -5
